Screening results as filed in PubChem.
Shown are actives, neighbours in structure and some others; about 5.4% of the full set was active somewhere.
HePTP inh: inhibitors of human HePTP phosphatase, primary screen, biochemical, absorbance, leukemia target; Tyrosine-protein phosphatase non-receptor type 7 (Homo sapiens), P35236; recombinant HePTP phosphatase activity, OD absorbance; inhibition, % at 20 µM; hit rate 0.64% among 110,000; in the data active = inhibition above about 50%;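 note: plate controls were vehicle for no effect and reference inhibitor for full effect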
Ecoli tolC: growth inhibitors of E. coli tolC mutant, primary screen, strain BW25113 ΔtolC::kan, 384-well; hit rate 2.2% among 65,000; growth inhibition, % at 10 µM (by protocol); AID 573, 2007; OD615;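 active = growth inhibition at or above a cutoff equal to the mean over every tested compound plus 3 SD, cut at about 60% in these data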;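 note: growth measured after 20 h incubation at 37 °C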
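signal = optical density read at 615 nm | test system = E. coli ΔtolC::kan strain BW25113 | timing = 20 h compound exposure of bacteria at 37 °C | buffer or medium = LB medium plus 50 µg/mL kanamycin | compound dosing = 10 µM final, single dose | evaluation = % inhibition of E. coli growth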
PostGolgi ctrl: growth inhibition of yeast control strain, primary screen, counter-screen for post-Golgi transport modulator project; efflux-deficient yeast background strain, growth absorbance A615, 16 h; inhibition, % at 10 µM; hit rate 5% among 98,000; AID 738, 2007
PLAP act: PLAP enzyme activators, biochemical, luminescence, HTS; Alkaline phosphatase, placental type (Homo sapiens), P05187; purified PLAP enzyme, luminescent substrate read-out; stronger effect = higher value; activation fold at 20 µM; hit rate 1.2% among 96,000; AID 696, 2007; in the data active = activation fold above about 2
Target sequence (P05187 whole entry, looked up): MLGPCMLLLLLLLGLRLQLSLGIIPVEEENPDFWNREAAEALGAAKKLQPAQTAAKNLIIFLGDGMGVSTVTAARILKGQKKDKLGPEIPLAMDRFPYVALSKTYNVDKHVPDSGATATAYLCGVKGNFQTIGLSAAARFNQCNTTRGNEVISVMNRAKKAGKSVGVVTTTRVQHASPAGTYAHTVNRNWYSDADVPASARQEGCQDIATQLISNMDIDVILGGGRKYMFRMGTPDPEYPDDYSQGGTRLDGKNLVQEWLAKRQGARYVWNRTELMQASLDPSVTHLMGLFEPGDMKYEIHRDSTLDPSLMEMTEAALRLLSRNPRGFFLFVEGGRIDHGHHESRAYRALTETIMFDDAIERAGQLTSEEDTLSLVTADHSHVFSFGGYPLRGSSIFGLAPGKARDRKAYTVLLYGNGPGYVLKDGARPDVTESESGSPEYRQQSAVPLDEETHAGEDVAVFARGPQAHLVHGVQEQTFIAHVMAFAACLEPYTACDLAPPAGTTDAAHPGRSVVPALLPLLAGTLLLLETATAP
Ecoli WT expand: growth inhibitors of wild-type E. coli, primary screen, strain BW25113, expanded library, OD600 | OD600 absorbance | growth inhibition, % at 100 µM | hit rate 0.15% among 98,000;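 active = growth inhibition above about 50% at one test dose, limit read from the data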;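 note: growth measured after 20 h incubation at 37 °C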
PostGolgi yeast: phenotypic screen on post-Golgi transport, primary screen | post-Golgi transport phenotypic cell assay | inhibition, % at 10 µM | hit rate 0.9% among 98,000;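 note: yeast cells grown in 1536-well plates; yeast grown about 18 h at 30C before absorbance read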
* = called active by the depositor. Cut-off read from the data, not from the text of the source, unless noted: active = inhibition above about 30%; inactive = the rest.

`CCOC(=O)c1ccc(-n2cncn2)nc1` gave PostGolgi ctrl 1.1, PLAP act 0.9, Ecoli WT expand 7.0 and PostGolgi yeast 0.3.
Screening O=C(CSCc1ccccc1)NNC(=S)Nc1cccc(Cl)c1Cl returned PostGolgi ctrl 31.4*, PLAP act 1, Ecoli WT expand 7.0 and PostGolgi yeast -6.7.
For O=C(NC1CCCC1)c1sc(=S)n2c1[nH]c(=O)c1ccccc12 the results were HePTP inh -4.4, Ecoli tolC 100.0*, PostGolgi ctrl 51.2*, PLAP act 1.1, Ecoli WT expand 1.0 and PostGolgi yeast 3.9.
Screening O=C(CSc1nc2c(c(=O)n1-c1ccc(Cl)cc1)SCC2)Nc1ccc2c(c1)OCCO2 returned HePTP inh 5.6, Ecoli tolC 3.9, PostGolgi ctrl 17.4, PLAP act 1, Ecoli WT expand -9.0 and PostGolgi yeast 1.2.
O=C(c1cc(-c2cccc(O)c2)on1)N1CCN(C(c2ccccc2)c2ccccc2)CC1 was read as HePTP inh 4.4, Ecoli tolC 28.0, PostGolgi ctrl -9.3, PLAP act 1.4, Ecoli WT expand -2.0 and PostGolgi yeast -1.4.
For CCCCN(CCCC)S(=O)(=O)c1ccc(C(=O)Nc2nnc(CSC)o2)cc1 the results were HePTP inh 6.3, Ecoli tolC 98.8*, PostGolgi ctrl -1.9, PLAP act 1.2, Ecoli WT expand 8.0 and PostGolgi yeast -4.2.
COc1nc(N2CCCCCC2)nc(N2CCCCCC2)n1 was read as HePTP inh -4.7, Ecoli tolC 42.4, PostGolgi ctrl 32.3*, PLAP act 1.3, Ecoli WT expand 2.0 and PostGolgi yeast 22.7.
Screening CCc1ccc(N(C(=O)c2ccoc2C)C(C(=O)NC2CCCC2)c2ccc(OC)cc2)cc1 (stereo unspecified) returned PostGolgi ctrl 5.1, PLAP act 1, Ecoli WT expand -4.0 and PostGolgi yeast -11.8.
For O=C(CSc1nc2ccc(N3C(=O)c4ccccc4C3=O)cc2s1)Nc1cccc([N+](=O)[O-])c1 the results were HePTP inh 79.6*.
Screening CCCCS(=O)(=O)/C=C\C=C/S(=O)(=O)CCCC returned HePTP inh 0.4, Ecoli tolC 10.9, PostGolgi ctrl 27.1, PLAP act 0.9, Ecoli WT expand 31.0 and PostGolgi yeast 94.1*.
`O=C(c1cc(C2CC2)on1)N1CCN(C(c2ccccc2)c2ccccc2)CC1` gave HePTP inh 10.5, Ecoli tolC 65.1*, PostGolgi ctrl 12.7, PLAP act 1.1, Ecoli WT expand -4.0 and PostGolgi yeast 3.9.
`CCCS(=O)(=O)N1CCCC(C(=O)NC2CCCCC2)C1` (stereo unspecified) gave HePTP inh -5.5, Ecoli tolC -16.0, PostGolgi ctrl 7.5, PLAP act 1.1, Ecoli WT expand -2.0 and PostGolgi yeast -0.3.
`Cc1cc2ncn(/N=C/c3cc(Br)ccc3O)c2cc1C` gave HePTP inh -2.4, Ecoli tolC -1.7, PostGolgi ctrl 34.5*, PLAP act 1.6, Ecoli WT expand -1.0 and PostGolgi yeast 10.6.
`COCCCNC(=S)NNC(=S)Nc1ccc(F)cc1F` gave PostGolgi ctrl 5.3, PLAP act 2.7*, Ecoli WT expand 1.0 and PostGolgi yeast 7.7.
For O=C(COc1ccccc1)Nc1ccccc1N1CCN(c2ccccc2)CC1 the results were HePTP inh 9.6, Ecoli tolC -7.6, PostGolgi ctrl 1.1, PLAP act 0.9, Ecoli WT expand -2.0 and PostGolgi yeast -2.7.
Screening CC(=O)Nc1ccc(S(=O)(=O)N2CCN(c3cccc(C)c3C)CC2)cc1 returned HePTP inh -3.4, Ecoli tolC 22.4, PostGolgi ctrl 50.6*, PLAP act 0.9, Ecoli WT expand -1.0 and PostGolgi yeast 2.2.
Screening O=C(CSc1nnc(-c2csc3c2CCCC3)o1)Nc1ccccc1 returned HePTP inh 6.4, Ecoli tolC 43.4, PostGolgi ctrl 2.6, PLAP act 2*, Ecoli WT expand 3.0 and PostGolgi yeast 2.4.
Cc1ccc2cccc(Oc3nnnn3-c3ccccc3)c2n1 was read as HePTP inh 3.0, Ecoli tolC 4.8, PostGolgi ctrl 30.0*, PLAP act 0.9, Ecoli WT expand 5.0 and PostGolgi yeast 18.4.
Screening O=C(CCc1ccccc1)NCCN1CCOCC1 returned HePTP inh -0.5.
`Cc1cc2ncn(CC(O)COC3CCCCC3)c2cc1C` (stereo unspecified) gave HePTP inh 3.7, Ecoli tolC 22.4, PostGolgi ctrl 31.0*, PLAP act 1.5, Ecoli WT expand 3.0 and PostGolgi yeast 13.5.
O=c1oc(-c2ccccc2[N+](=O)[O-])nc2ccccc12 was read as HePTP inh 6.2, PostGolgi ctrl 2.7, PLAP act 0.9, Ecoli WT expand -6.0 and PostGolgi yeast -6.9.
Screening COC(=O)c1cc2ccsc2n1Cc1cc(=O)n2ccccc2n1 returned HePTP inh 9.6, Ecoli tolC 9.8, PostGolgi ctrl 6.9, PLAP act 1.1, Ecoli WT expand 7.0 and PostGolgi yeast 3.9.
`COc1ccc(CCNC(=O)Cc2ccccc2)cc1` gave HePTP inh -4.1.
Screening O=C1CCCc2ccccc2N1Cc1ccc(Cl)cc1Cl returned PostGolgi ctrl 31.0*, PLAP act 1.4, Ecoli WT expand 6.0 and PostGolgi yeast 6.9.
Screening Cc1nnc(SCC(=O)N2CC(=O)Nc3ccccc32)n1C returned PostGolgi ctrl -11.9, PLAP act 0.9, Ecoli WT expand 2.0 and PostGolgi yeast 4.4.
Nc1ccc(O)c2c1C(=O)c1c(N)ccc(O)c1C2=O was read as HePTP inh 7.8.
`COc1ccc(S(=O)(=O)n2cnc3cc(C)c(C)cc32)cc1C` gave HePTP inh 10.8, Ecoli tolC 77.5*, PostGolgi ctrl 14.3, PLAP act 1.3, Ecoli WT expand -1.0 and PostGolgi yeast 1.3.
For CCN(CC(=O)Nc1ccccc1Br)Cc1nc2ccccc2c(=O)[nH]1 the results were PostGolgi ctrl 3.9, PLAP act 2.3*, Ecoli WT expand 6.0 and PostGolgi yeast 1.3.
CNC(=S)N1N=C(c2ccc(C)cc2)CC1c1ccc(OC)cc1 (stereo unspecified) was read as PostGolgi ctrl 47.1*, PLAP act 1.2, Ecoli WT expand -16.0 and PostGolgi yeast -5.9.
For Cc1ccccc1-c1nc(-c2ccc(NC(=O)c3cccs3)cc2)no1 the results were PostGolgi ctrl -0.3, PLAP act 0.9, Ecoli WT expand -11.0 and PostGolgi yeast 12.6.
CC(=O)c1ccc(N2CCN(C(=O)c3ccco3)CC2)c(F)c1 was read as HePTP inh 9.3, Ecoli tolC -5.4, PostGolgi ctrl 5.3, PLAP act 1, Ecoli WT expand 6.0 and PostGolgi yeast -18.3.
`Cc1cc(C)c2[nH]c(=O)c(CN(Cc3ccco3)C(=O)C3CCCO3)cc2c1` (stereo unspecified) gave HePTP inh 8.4, Ecoli tolC -0.9, PostGolgi ctrl 0.0, PLAP act 1, Ecoli WT expand 1.0 and PostGolgi yeast 6.0.
